A short description of test [1]: Selectivity for Sprague-Dawley rat CB1 receptor over human recombinant CB2 receptor. A digest of the protocol:
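Selectivity is the ratio of the hCB2 IC50 to the rCB1 IC50. The hCB2 IC50 came from CHO-K1 membrane displacement of [3H]WIN55,212-2, and the rCB1 IC50 from rat cerebellar membrane binding. Both binding assays ran 1 h at 30 °C with filtration and scintillation counting.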

For test [2], the target named is Cannabinoid receptor 1 (Homo sapiens, UniProt P21554). The test can be described thus: Inverse agonist activity at human recombinant CB1 receptor expressed in CHO cells by luciferase reporter gene assay. The class given is functional, cell-based. (Reporter assays use an easily measured gene product as a stand-in for the process of interest.)
Sequence of Cannabinoid receptor 1 (Homo sapiens, UniProt P21554) (P21554 whole entry): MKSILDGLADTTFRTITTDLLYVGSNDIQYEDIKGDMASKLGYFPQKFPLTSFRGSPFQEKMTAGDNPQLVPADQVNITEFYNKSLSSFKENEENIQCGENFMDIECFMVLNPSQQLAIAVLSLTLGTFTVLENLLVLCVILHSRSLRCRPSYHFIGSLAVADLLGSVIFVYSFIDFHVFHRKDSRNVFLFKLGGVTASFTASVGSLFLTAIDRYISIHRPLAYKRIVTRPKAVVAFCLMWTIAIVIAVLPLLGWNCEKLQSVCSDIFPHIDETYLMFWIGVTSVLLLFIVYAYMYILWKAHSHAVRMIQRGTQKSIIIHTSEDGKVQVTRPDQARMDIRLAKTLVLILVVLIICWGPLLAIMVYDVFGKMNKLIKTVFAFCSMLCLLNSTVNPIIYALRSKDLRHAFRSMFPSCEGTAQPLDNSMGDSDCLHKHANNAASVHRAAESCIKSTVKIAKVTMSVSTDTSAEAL
In another test the target is Cannabinoid receptor 2 (Homo sapiens, UniProt P34972). Nature of the test: Displacement of [3H]WIN-55212-2 from human recombinant CB2 receptor expressed in CHO-K1 cell membrane. The class given is cell membranes. The procedure, abridged:
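CB2 membranes were from CHO K-1 cells transfected with human CB2, prepared in TME buffer (pH 7.4) and incubated with 3 nM [3H]WIN55,212-2 in TME plus 0.5% fatty-acid-free BSA for 1 h at 30 °C. Bound label was filtered on PEI-soaked GF/B, washed with ice-cold buffer containing 0.1% BSA, and counted by scintillation. IC50 values are from single determinations.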
In general terms: In a radioligand displacement assay an active substance lowers the binding of a labelled ligand.

For test [3], the target named is Cannabinoid receptor 1 (Rattus norvegicus, UniProt P20272). Nature of the test: Displacement of [3H]CP-55940 from CB1 receptor in Sprague-Dawley rat cerebellar membrane. Also on record: species or system Cerebellum. A digest of the protocol:
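Membranes came from cerebella of male Sprague Dawley rats (200–300 g), homogenized in TME buffer (50 mM Tris–HCl, 1 mM EDTA, 3 mM MgCl2, pH 7.4) and spun at 48,000g for 30 min at 4 °C. They were incubated 1 h at 30 °C in TME with 0.5% fatty-acid-free BSA, then filtered on PEI-soaked GF/B, washed and counted by scintillation. IC50 values are from single determinations.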

As usually defined, the IC50 is the concentration needed to halve the response being measured.

Sequence of Cannabinoid receptor 2 (P34972 whole entry): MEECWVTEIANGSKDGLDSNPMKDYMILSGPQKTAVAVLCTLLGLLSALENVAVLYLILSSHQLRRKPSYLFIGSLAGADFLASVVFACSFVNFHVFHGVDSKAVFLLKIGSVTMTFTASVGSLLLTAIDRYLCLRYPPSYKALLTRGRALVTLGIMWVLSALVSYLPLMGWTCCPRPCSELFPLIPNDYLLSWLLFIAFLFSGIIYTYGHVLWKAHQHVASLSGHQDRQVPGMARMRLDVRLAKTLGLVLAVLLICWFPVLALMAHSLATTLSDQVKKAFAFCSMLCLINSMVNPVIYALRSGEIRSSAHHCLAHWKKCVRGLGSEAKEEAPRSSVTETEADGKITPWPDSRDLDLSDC
Sequence of Cannabinoid receptor 1 (Rattus norvegicus, UniProt P20272) (P20272 whole entry): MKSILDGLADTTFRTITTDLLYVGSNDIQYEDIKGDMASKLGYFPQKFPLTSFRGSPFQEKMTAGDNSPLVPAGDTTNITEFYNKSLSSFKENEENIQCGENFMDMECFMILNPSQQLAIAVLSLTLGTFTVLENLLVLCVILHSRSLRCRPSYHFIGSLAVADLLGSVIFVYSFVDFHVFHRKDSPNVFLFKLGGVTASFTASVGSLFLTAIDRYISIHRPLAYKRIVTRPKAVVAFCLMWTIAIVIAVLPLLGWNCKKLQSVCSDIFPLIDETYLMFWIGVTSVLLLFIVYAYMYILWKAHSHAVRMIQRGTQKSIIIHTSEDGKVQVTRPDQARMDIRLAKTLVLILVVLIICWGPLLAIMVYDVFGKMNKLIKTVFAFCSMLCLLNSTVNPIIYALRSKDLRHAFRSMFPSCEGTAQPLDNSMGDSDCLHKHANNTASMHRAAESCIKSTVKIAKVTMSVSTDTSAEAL

Consider `CC(NC(=O)c1nn(-c2ccccc2Cl)c(-c2ccc(Br)cc2)c1Cn1cncn1)c1ccc(Br)cc1` (centres undefined), for which the Ratio IC50 in test [1] amounted to 1630. Further, the 50% inhibitory concentration (IC50) came out at 0.00251 µM at Cannabinoid receptor 1 [2], 1.79 µM on Cannabinoid receptor 2 and 0.0011 µM on Cannabinoid receptor 1 [3].
`Cc1cccc(N2CCN(C(=O)c3nn(-c4ccccc4Cl)c(-c4ccc(Br)cc4)c3Cn3cncn3)CC2)c1C`: in test [1], the Ratio IC50 came to 264. Also, the IC50 at Cannabinoid receptor 2 turned out to be 0.547 µM; on Cannabinoid receptor 1 [3], 0.00207 µM.
The corresponding values for `O=C(c1nn(-c2ccccc2Cl)c(-c2ccc(Br)cc2)c1Cn1cncn1)N1CCN(c2cccc(Cl)c2Cl)CC1` are 262, 0.582 µM and 0.00222 µM.
In the case of `CC(NC(=O)c1nn(-c2ccc(Cl)cc2Cl)c(-c2ccc(Br)cc2)c1Cn1cncn1)c1ccc(Br)cc1` (centres undefined), in test [1], the Ratio IC50 was determined as 4630. The IC50 on Cannabinoid receptor 1 [2] was found to be 0.0282 µM; on Cannabinoid receptor 2, 6.48 µM; at Cannabinoid receptor 1 [3], 0.0014 µM.

These data come from ChEMBL document CHEMBL1159084, “Synthesis and structure-activity relationship of 1,2,4-triazole-containing diarylpyrazolyl carboxamide as CB1 cannabinoid receptor-ligand” (Bioorg Med Chem, 2010).
